ChEMBL document CHEMBL1143122, “Novel analogs of D-e-MAPP and B13. Part 1: synthesis and evaluation as potential anticancer agents” (Bioorg Med Chem, 2008)

Key:
[1] = Antiproliferative activity against human HL60(TB) cells after 48 hrs; format: functional, HL-60(TB); conditions: HL-60, 48 h
In short: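 NCI 60-line panel screen: cells grown in RPMI 1640 with 5% fetal bovine serum and 2 mM L-glutamine, plated at 5,000–40,000 cells/well by doubling time, and preincubated 24 h at 37 °C in 5% CO2. Drugs were solubilised in DMSO at 400-fold the final maximum and tested at five 10-fold dilutions from 10−4 to 10−8 M for 48 h. Net protein was read spectrophotometrically, and the concentration giving 50% reduction was reported as log10 GI50.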

NCI-H23 = assay: Antiproliferative activity against human NCI-H23 cells after 48 hrs; format: functional; conditions: NCI-H23, 48 h
In short: (§1)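 NCI 60-cell screen. Cells were grown in RPMI 1640 with 5% FBS and 2 mM L-glutamine, then plated at 5,000–40,000 cells/well according to doubling time and preincubated for 24 h at 37 °C in 5% CO2. Compounds were dissolved in DMSO at 400× the top final concentration and tested at five 10-fold dilutions from 10−4 to 10−8 M for 48 h. Growth was read spectrophotometrically; GI50 is 50% net protein reduction.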

[2] = Antiproliferative activity against human NCI-ADR-RES cells after 48 hrs; format: functional; in short: as §1
A549 = assay: Antiproliferative activity against human A549 cells after 48 hrs; format: functional; conditions: A549, 48 h; in short: as §1
K562 = assay: Antiproliferative activity against human K562 cells after 48 hrs; format: functional; conditions: K562, 48 h; in short: as §1
HT-29 = assay: Antiproliferative activity against human HT29 cells after 48 hrs; format: functional; conditions: HT-29, 48 h; in short: as §1
IGROV-1 = assay: Antiproliferative activity against human IGROV1 cells after 48 hrs; format: functional; conditions: IGROV-1, 48 h; in short: as §1
SN12C = assay: Antiproliferative activity against human SN12C cells after 48 hrs; format: functional; in short: as §1
A498 = assay: Antiproliferative activity against human A498 cells after 48 hrs; format: functional; conditions: A498, 48 h; in short: as §1
MOLT-4 = assay: Antiproliferative activity against human MOLT4 cells after 48 hrs; format: functional; conditions: MOLT-4, 48 h; in short: as §1
SF-539 = assay: Antiproliferative activity against human SF539 cells after 48 hrs; format: functional; conditions: SF-539, 48 h; in short: as §1
MCF7 = assay: Drug level in human MCF7 cells at 10 uM per 10^6 cells after 0.5 hrs; format: ADME, cell-based; conditions: mcf7, 0.5 h
In short: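 MCF7 cells kept in RPMI 1640 with 10% fetal calf serum at 37 °C, 5% CO2, then treated with 10 μM analog. Intracellular analog measured over time by HPLC-MS in positive-ion MRM mode. Quantified against calibration curves made by spiking an artificial matrix with standards plus internal standard, using analyte/IS peak-area ratios and linear regression. Reported as pmol per 1×10^6 cells.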

SNB-75 = assay: Antiproliferative activity against human SNB75 cells after 48 hrs; format: functional; conditions: SNB-75, 48 h; in short: as §1
SF-268 = assay: Antiproliferative activity against human SF268 cells after 48 hrs; format: functional; conditions: SF-268, 48 h; in short: as §1
T47D = assay: Antiproliferative activity against human T47D cells after 48 hrs; format: functional
In short: (§2)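 NCI 60-cell-line screen. Lines grown in RPMI 1640 with 5% fetal bovine serum and 2 mM L-glutamine, plated at 5,000–40,000 cells/well according to doubling time, left 24 h at 37 °C in 5% CO2. Drug stocks in DMSO at 400-fold the top final concentration. Five 10-fold dilutions, 10−4 to 10−8 M, incubated 48 h. Growth read spectrophotometrically as net protein; GI50 taken as 50% reduction.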

SK-OV-3 = assay: Antiproliferative activity against human SKOV3 cells after 48 hrs; format: functional; conditions: SK-OV-3, 48 h; in short: as §1
OVCAR-8 = assay: Antiproliferative activity against human OVCAR8 cells after 48 hrs; format: functional; conditions: OVCAR-8, 48 h; in short: as §1
TK-10 = assay: Antiproliferative activity against human TK10 cells after 48 hrs; format: functional; conditions: TK-10, 48 h; in short: as §2
UACC-257 = assay: Antiproliferative activity against human UACC257 cells after 48 hrs; format: functional; conditions: UACC-257, 48 h; in short: as §2
M14 = assay: Antiproliferative activity against human M14 cells after 48 hrs; format: functional; conditions: M14, 48 h; in short: as §1
HOP-92 = assay: Antiproliferative activity against human HOP92 cells after 48 hrs; format: functional; conditions: HOP-92, 48 h; in short: as §1
HOP-62 = assay: Antiproliferative activity against human HOP62 cells after 48 hrs; format: functional; conditions: HOP-62, 48 h; in short: as §1
Hs-578T = assay: Antiproliferative activity against human HS578T cells after 48 hrs; format: functional; in short: as §1
RPMI-8226 = assay: Antiproliferative activity against human RPMI8226 cells after 48 hrs; format: functional; conditions: RPMI-8226, 48 h; in short: as §1
HCC 2998 = assay: Antiproliferative activity against human HCC2998 cells after 48 hrs; format: functional; conditions: HCC 2998, 48 h; in short: as §1
BT-549 = assay: Antiproliferative activity against human BT549 cells after 48 hrs; format: functional; conditions: BT-549, 48 h; in short: as §1
SW-620 = assay: Antiproliferative activity against human SW620 cells after 48 hrs; format: functional; conditions: SW-620, 48 h; in short: as §2
[3] = read-out: Log LC50 (the source's name) (converted)

CCCCCCCCCCCCCCN[C@H](CO)[C@H](O)c1ccc([N+](=O)[O-])cc1.Cl
GI50 [1]: 2.04 µM
LC50 [1]: 15.1 µM
TGI ([1]; read-out: Log TGI (converted)): 4.79 µM
GI50 (NCI-H23): 14.5 µM
CC50 (NCI-H23; [3]): 83.2 µM
TGI (NCI-H23; read-out: Log TGI (converted)): 34.7 µM
GI50 [2]: 2.04 µM
LC50 [2]: 8.91 µM
TGI ([2]; read-out: Log TGI (converted)): 4.27 µM
GI50 (A549): 3.55 µM
CC50 (A549; [3]): > 100 µM
TGI (A549; read-out: Log TGI (converted)): 19.5 µM
GI50 (K562): 1.86 µM
LC50 (K562): 7.76 µM
TGI (K562; read-out: Log TGI (converted)): 3.8 µM
GI50 (HT-29): 1.86 µM
TGI (HT-29; read-out: Log TGI (converted)): 3.47 µM
GI50 (IGROV-1): 1.91 µM
TGI (IGROV-1; read-out: Log TGI (converted)): 3.63 µM
GI50 (SN12C): 2.19 µM
LC50 (50% net cell kill) (SN12C): > 100 µM
TGI (SN12C; read-out: Log TGI (converted)): 4.79 µM
GI50 (A498): 6.76 µM
CC50 (A498; [3]): 93.3 µM
TGI (A498; read-out: Log TGI (converted)): 26.9 µM
GI50 (MOLT-4): 1.62 µM
LC50 (MOLT-4): 7.59 µM
TGI (MOLT-4; read-out: Log TGI (converted)): 3.55 µM
GI50 (SF-539): 1.66 µM
LC50 (SF-539): 6.03 µM
TGI (SF-539; read-out: Log TGI (converted)): 3.16 µM
Drug uptake (MCF7): 3600 pmol
GI50 (SNB-75): 3.98 µM
CC50 (SNB-75; [3]): 60.3 µM
TGI (SNB-75; read-out: Log TGI (converted)): 26.9 µM
GI50 (SF-268): 2.09 µM
LC50 (SF-268): > 100 µM
TGI (SF-268; read-out: Log TGI (converted)): 4.9 µM
GI50 (T47D): 3.8 µM
CC50 (T47D; [3]): 87.1 µM
TGI (T47D; read-out: Log TGI (converted)): 14.1 µM
GI50 (SK-OV-3): 8.91 µM
CC50 (SK-OV-3; [3]): 79.4 µM
TGI (SK-OV-3; read-out: Log TGI (converted)): 27.5 µM
GI50 (OVCAR-8): 2.29 µM
CC50 (OVCAR-8; [3]): > 100 µM
TGI (OVCAR-8; read-out: Log TGI (converted)): 5.62 µM
GI50 (TK-10): 10.5 µM
CC50 (TK-10; [3]): 66.1 µM
TGI (TK-10; read-out: Log TGI (converted)): 26.3 µM
GI50 (UACC-257): 4.27 µM
CC50 (UACC-257; [3]): 93.3 µM
TGI (UACC-257; read-out: Log TGI (converted)): 20.9 µM
GI50 (M14): 2.04 µM
LC50 (M14): 6.92 µM
TGI (M14; read-out: Log TGI (converted)): 3.72 µM
GI50 (HOP-92): 1.26 µM
LC50 (HOP-92): 6.17 µM
TGI (HOP-92; read-out: Log TGI (converted)): 2.75 µM
GI50 (HOP-62): 1.91 µM
CC50 (HOP-62; [3]): 6.31 µM
TGI (HOP-62; read-out: Log TGI (converted)): 3.47 µM
GI50 (Hs-578T): 2.09 µM
LC50 (Hs-578T): 100 µM
TGI (Hs-578T; read-out: Log TGI (converted)): 5.25 µM
GI50 (RPMI-8226): 2.19 µM
CC50 (RPMI-8226; [3]): > 100 µM
TGI (RPMI-8226; read-out: Log TGI (converted)): 4.68 µM
GI50 (HCC 2998): 2.4 µM
CC50 (HCC 2998; [3]): 29.5 µM
TGI (HCC 2998; read-out: Log TGI (converted)): 5.62 µM
GI50 (BT-549): 1.51 µM
LC50 (BT-549): 5.62 µM
TGI (BT-549; read-out: Log TGI (converted)): 2.88 µM
GI50 (SW-620): 2 µM
LC50 (concentration killing 50% of cells) (SW-620): 100 µM
TGI (SW-620; read-out: Log TGI (converted)): 4.68 µM
